Assay results taken from ChEMBL document CHEMBL3763019, “Discovery of benzenesulfonamide derivatives as potent PI3K/mTOR dual inhibitors with in vivo efficacies against hepatocellular carcinoma” (Bioorg Med Chem, 2016).

Target: Serine/threonine-protein kinase mTOR (Homo sapiens, UniProt P42345)
Experiment: Inhibition of insulin-stimulated mTOR phosphorylation in human A549 cells after 30 mins by Western blot analysis
Format: cell-based
Procedure, shortened: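 A549 cells were insulin-stimulated for 2 h, then exposed to four compound concentrations for 30 min. Lysis was in ice-cold RIPA buffer, protein was quantified by BCA, and lysates were run on 10% SDS-PAGE and transferred to nitrocellulose. Detection was by infrared imaging, with β-actin as loading control.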

COc1ncc(-c2ccc3nccc(C#CCN4CCN(S(C)(=O)=O)CC4)c3c2)cc1NS(=O)(=O)c1ccc(F)cc1F
inhibition: Dose-dependent effect
